Calls of active or inactive are those of the source. The calls are words filed in the database; no cut-off is given here.
Legend:
Format in all cases: cell-based
[1] = target: T1, Retinoic acid receptor RXR-alpha (Homo sapiens) (UniProt P19793); assay: Agonist activity at Gal4-LBD fused RXRalpha (unknown origin) expressed in HEK293T cells assessed as fold activation at 10 uM after 14 to 16 hrs by dual-Glo luciferase assay relative to untreated control
T1 sequence (whole entry): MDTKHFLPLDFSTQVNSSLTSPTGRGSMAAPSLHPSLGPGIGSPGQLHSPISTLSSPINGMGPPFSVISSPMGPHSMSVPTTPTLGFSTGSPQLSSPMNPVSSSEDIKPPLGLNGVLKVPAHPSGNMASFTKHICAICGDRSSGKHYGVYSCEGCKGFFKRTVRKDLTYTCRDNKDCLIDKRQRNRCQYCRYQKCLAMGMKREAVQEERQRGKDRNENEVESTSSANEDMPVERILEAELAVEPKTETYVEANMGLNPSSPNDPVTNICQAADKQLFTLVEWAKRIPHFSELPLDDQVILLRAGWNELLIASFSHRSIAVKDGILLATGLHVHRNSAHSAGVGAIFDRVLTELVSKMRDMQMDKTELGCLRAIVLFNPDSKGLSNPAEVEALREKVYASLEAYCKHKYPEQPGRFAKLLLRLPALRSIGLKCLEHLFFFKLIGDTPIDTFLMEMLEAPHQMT
Summary of the method: (§1)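 Gal4-hybrid RXRα/β/γ reporter gene assays in HEK293T cells. Fold activation is the maximal fold activation versus 0.1% DMSO.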

[2] = target: T1, Retinoic acid receptor RXR-alpha (Homo sapiens); assay: Agonist activity at Gal4-LBD fused RXRalpha (unknown origin) expressed in HEK293T cells assessed as fold activation after 14 to 16 hrs by dual-Glo luciferase assay relative to untreated control; summary of the method: as §1
[3] = target: T2, Retinoic acid receptor RXR-beta (Homo sapiens, UniProt P28702); assay: Agonist activity at Gal4-LBD fused RXRbeta (unknown origin) expressed in HEK293T cells after 14 to 16 hrs by dual-Glo luciferase assay; summary of the method: as §1
T2 sequence (P28702 whole entry): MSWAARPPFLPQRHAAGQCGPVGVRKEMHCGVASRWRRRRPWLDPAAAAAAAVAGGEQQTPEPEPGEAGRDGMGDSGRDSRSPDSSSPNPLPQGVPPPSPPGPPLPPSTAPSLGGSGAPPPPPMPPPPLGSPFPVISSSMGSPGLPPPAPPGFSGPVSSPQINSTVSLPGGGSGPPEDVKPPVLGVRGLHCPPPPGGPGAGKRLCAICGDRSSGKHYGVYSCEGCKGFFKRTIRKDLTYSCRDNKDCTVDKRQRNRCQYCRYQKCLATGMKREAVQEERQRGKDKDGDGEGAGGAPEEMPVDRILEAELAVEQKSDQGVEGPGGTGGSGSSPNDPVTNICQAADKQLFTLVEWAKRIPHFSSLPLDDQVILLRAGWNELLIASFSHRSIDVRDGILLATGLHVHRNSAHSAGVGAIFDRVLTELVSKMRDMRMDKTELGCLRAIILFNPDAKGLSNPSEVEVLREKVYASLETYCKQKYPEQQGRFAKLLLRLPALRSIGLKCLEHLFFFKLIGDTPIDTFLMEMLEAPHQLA

[4] = target: T3, Retinoic acid receptor RXR-gamma (Homo sapiens) (UniProt P48443); assay: Agonist activity at Gal4-LBD fused RXRgamma (unknown origin) expressed in HEK293T cells at 10 uM after 14 to 16 hrs by dual-Glo luciferase assay
T3 sequence (whole entry): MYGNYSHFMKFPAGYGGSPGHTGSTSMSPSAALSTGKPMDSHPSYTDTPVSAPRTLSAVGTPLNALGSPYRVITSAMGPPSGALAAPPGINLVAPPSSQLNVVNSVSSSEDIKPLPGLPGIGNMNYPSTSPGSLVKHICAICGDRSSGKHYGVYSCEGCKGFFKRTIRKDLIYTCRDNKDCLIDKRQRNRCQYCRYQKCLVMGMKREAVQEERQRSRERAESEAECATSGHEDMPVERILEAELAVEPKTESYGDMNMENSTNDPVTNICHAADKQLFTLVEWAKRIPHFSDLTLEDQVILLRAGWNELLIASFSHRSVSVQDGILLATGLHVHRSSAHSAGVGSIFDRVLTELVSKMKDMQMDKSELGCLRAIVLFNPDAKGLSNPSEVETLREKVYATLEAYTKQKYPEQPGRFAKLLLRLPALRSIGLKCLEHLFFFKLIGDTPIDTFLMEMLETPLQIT

[5] = target: T4, Retinoic acid receptor RXR-beta (Homo sapiens) (UniProt P28702); assay: Agonist activity at Gal4-LBD fused RXRbeta (unknown origin) expressed in HEK293T cells assessed as fold activation at 10 uM after 14 to 16 hrs by dual-Glo luciferase assay relative to untreated control; summary of the method: as §1
T4 sequence (whole entry): T2 sequence (P28702 whole entry)

[6] = target: T5, Retinoic acid receptor RXR-alpha (Homo sapiens, UniProt P19793); assay: Agonist activity at Gal4-LBD fused RXRalpha (unknown origin) expressed in HEK293T cells after 14 to 16 hrs by dual-Glo luciferase assay; summary of the method: as §1
T5 sequence (P19793 whole entry): T1 sequence (whole entry)

[7] = target: T3, Retinoic acid receptor RXR-gamma (Homo sapiens); assay: Agonist activity at Gal4-LBD fused RXRgamma (unknown origin) expressed in HEK293T cells assessed as fold activation at 10 uM after 14 to 16 hrs by dual-Glo luciferase assay relative to untreated control; summary of the method: as §1
[8] = target: T4, Retinoic acid receptor RXR-beta (Homo sapiens); assay: Agonist activity at Gal4-LBD fused RXRbeta (unknown origin) expressed in HEK293T cells assessed as fold activation after 14 to 16 hrs by dual-Glo luciferase assay relative to untreated control; summary of the method: as §1
[9] = target: T3, Retinoic acid receptor RXR-gamma (Homo sapiens); assay: Agonist activity at Gal4-LBD fused RXRgamma (unknown origin) expressed in HEK293T cells at 30 uM after 14 to 16 hrs by dual-Glo luciferase assay
[10] = target: T4, Retinoic acid receptor RXR-beta (Homo sapiens); assay: Agonist activity at Gal4-LBD fused RXRbeta (unknown origin) expressed in HEK293T cells at 30 uM after 14 to 16 hrs by dual-Glo luciferase assay
[11] = target: T1, Retinoic acid receptor RXR-alpha (Homo sapiens); assay: Agonist activity at Gal4-LBD fused RXRalpha (unknown origin) expressed in HEK293T cells at 30 uM after 14 to 16 hrs by dual-Glo luciferase assay
[12] = target: T3, Retinoic acid receptor RXR-gamma (Homo sapiens); assay: Agonist activity at Gal4-LBD fused RXRgamma (unknown origin) expressed in HEK293T cells at 20 uM after 14 to 16 hrs by dual-Glo luciferase assay
[13] = target: T1, Retinoic acid receptor RXR-alpha (Homo sapiens); assay: Agonist activity at Gal4-LBD fused RXRalpha (unknown origin) expressed in HEK293T cells assessed as fold activation at 30 uM after 14 to 16 hrs by dual-Glo luciferase assay relative to untreated control; summary of the method: as §1
[14] = target: T3, Retinoic acid receptor RXR-gamma (Homo sapiens); assay: Agonist activity at Gal4-LBD fused RXRgamma (unknown origin) expressed in HEK293T cells assessed as fold activation at 30 uM after 14 to 16 hrs by dual-Glo luciferase assay relative to untreated control; summary of the method: as §1
[15] = target: T4, Retinoic acid receptor RXR-beta (Homo sapiens); assay: Agonist activity at Gal4-LBD fused RXRbeta (unknown origin) expressed in HEK293T cells assessed as fold activation at 30 uM after 14 to 16 hrs by dual-Glo luciferase assay relative to untreated control; summary of the method: as §1
[16] = target: T6, Retinoic acid receptor RXR-gamma (Homo sapiens, UniProt P48443); assay: Agonist activity at Gal4-LBD fused RXRgamma (unknown origin) expressed in HEK293T cells after 14 to 16 hrs by dual-Glo luciferase assay; summary of the method: as §1
T6 sequence (P48443 whole entry): T3 sequence (whole entry)

[17] = target: T3, Retinoic acid receptor RXR-gamma (Homo sapiens); assay: Agonist activity at Gal4-LBD fused RXRgamma (unknown origin) expressed in HEK293T cells assessed as fold activation after 14 to 16 hrs by dual-Glo luciferase assay relative to untreated control; summary of the method: as §1
[18] = target: T1, Retinoic acid receptor RXR-alpha (Homo sapiens); assay: Agonist activity at Gal4-LBD fused RXRalpha (unknown origin) expressed in HEK293T cells assessed as fold activation at 20 uM after 14 to 16 hrs by dual-Glo luciferase assay relative to untreated control; summary of the method: as §1
[19] = target: T4, Retinoic acid receptor RXR-beta (Homo sapiens); assay: Agonist activity at Gal4-LBD fused RXRbeta (unknown origin) expressed in HEK293T cells assessed as fold activation at 20 uM after 14 to 16 hrs by dual-Glo luciferase assay relative to untreated control; summary of the method: as §1
[20] = target: T3, Retinoic acid receptor RXR-gamma (Homo sapiens); assay: Agonist activity at Gal4-LBD fused RXRgamma (unknown origin) expressed in HEK293T cells assessed as fold activation at 20 uM after 14 to 16 hrs by dual-Glo luciferase assay relative to untreated control; summary of the method: as §1

fold change (FC) [2] | EC50 [3] | EC50 [6] | fold change (FC) [8] | Activity [9] | SMILES | other results
31 | 3.1 µM | 3.7 µM | 84 | – | CC(C)(C)c1cc(-c2cccc(C(=O)O)c2)cc(C(C)(C)C)c1 | fold change (FC) [1]: 32; Activity [4]: inactive; fold change (FC) [5]: 82; fold change (FC) [7]: 4
– | – | – | – | inactive | O=C(O)c1ccc(-c2ccccc2)cc1 | Activity [10]: inactive; Activity [11]: inactive
19 | 12.8 µM | 18 µM | 35 | – | CC(C)(C)c1cccc(-c2ccc(C(=O)O)cc2)c1 | Activity [12]: inactive
3.5 | 7 µM | 3.5 µM | 28 | – | Cc1cc(-c2cc(C(C)(C)C)cc(C(C)(C)C)c2)ccc1CC(=O)O | Activity [4]: inactive
26 | 18.6 µM | 9.6 µM | 97 | inactive | Cc1cc(C)cc(-c2ccc(C(=O)O)cc2)c1 | fold change (FC) [13]: 25; fold change (FC) [14]: 2; fold change (FC) [15]: 74
11 | 30 µM | 22.5 µM | 11 | inactive | CCOc1cccc(-c2ccc(C(=O)O)cc2)c1 | –
50 | 3.7 µM | 3.1 µM | 122 | – | O=C(O)c1ccc(-c2cc(C(F)(F)F)cc(C(F)(F)F)c2)cc1 | fold change (FC) [1]: 48; EC50 [16]: 12.5 µM; fold change (FC) [17]: 25; fold change (FC) [5]: 120; fold change (FC) [7]: 10
38 | 13 µM | 9.3 µM | 68 | – | O=C(O)c1ccc(-c2cc(Cl)cc(Cl)c2)cc1 | fold change (FC) [18]: 33; fold change (FC) [19]: 60; EC50 [16]: > 30 µM; fold change (FC) [20]: 3
– | – | – | – | inactive | Cc1cccc(-c2ccc(C(=O)O)cc2)c1 | Activity [10]: inactive; Activity [11]: inactive

Source: ChEMBL document CHEMBL4304816, “A Novel Biphenyl-based Chemotype of Retinoid X Receptor Ligands Enables Subtype and Heterodimer Preferences” (ACS Med Chem Lett, 2019)
